The record followed here is ChEMBL document CHEMBL1152430, “Selective inhibition of nicotinamide adenine dinucleotide kinases by dinucleoside disulfide mimics of nicotinamide adenine dinucleotide analogues” (Bioorg Med Chem, 2009).

The target of assay [1] is T1, NAD kinase (Mycobacterium tuberculosis, UniProt P9WHV7).
T1 sequence (P9WHV7 whole entry): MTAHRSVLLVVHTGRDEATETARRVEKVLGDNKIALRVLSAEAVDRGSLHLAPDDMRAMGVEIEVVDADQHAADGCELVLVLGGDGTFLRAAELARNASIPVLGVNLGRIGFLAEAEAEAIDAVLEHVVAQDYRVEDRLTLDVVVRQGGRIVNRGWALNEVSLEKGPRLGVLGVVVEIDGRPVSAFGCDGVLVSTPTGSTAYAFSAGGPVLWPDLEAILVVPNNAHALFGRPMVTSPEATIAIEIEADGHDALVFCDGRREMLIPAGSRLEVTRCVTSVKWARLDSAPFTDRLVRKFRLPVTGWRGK
The assay is described as follows: Inhibition of Mycobacterium tuberculosis NAD kinase by modified HPLC based assay. The method in brief:
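Purified-to-homogeneity M. tuberculosis NAD kinase incubated at 37 °C in 50 mM Tris/HCl pH 8.0, 20 mM MgCl₂ with ATP and NAD substrates, without or with varying inhibitor concentrations. Reaction stopped with HClO₄, neutralized with K₂CO₃, nucleotides resolved by reversed-phase C18 HPLC with potassium phosphate pH 6.0/methanol gradient.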

The target of assay [2] is T2, NAD kinase (Homo sapiens, UniProt O95544).
T2 sequence (O95544 whole entry): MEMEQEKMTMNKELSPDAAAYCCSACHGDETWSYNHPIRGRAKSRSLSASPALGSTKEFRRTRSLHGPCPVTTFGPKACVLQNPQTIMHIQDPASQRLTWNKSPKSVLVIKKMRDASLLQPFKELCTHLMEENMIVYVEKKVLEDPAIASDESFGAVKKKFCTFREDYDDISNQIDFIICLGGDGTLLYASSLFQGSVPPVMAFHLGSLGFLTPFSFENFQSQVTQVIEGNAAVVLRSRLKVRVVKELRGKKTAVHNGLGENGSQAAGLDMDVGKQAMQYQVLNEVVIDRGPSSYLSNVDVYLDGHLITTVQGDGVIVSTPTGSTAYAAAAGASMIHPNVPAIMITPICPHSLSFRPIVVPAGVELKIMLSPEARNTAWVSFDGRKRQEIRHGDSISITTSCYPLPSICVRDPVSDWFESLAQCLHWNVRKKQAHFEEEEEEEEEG
The assay is described as follows: Inhibition of human NAD kinase by modified HPLC based assay.

The species entered for assay [3] is Homo sapiens. The assay is described as follows: (§1) Inhibition of human IMPDH.
Assay [4] has as its target L-lactate dehydrogenase (Homo sapiens) (UniProt V9HWB9). In words: Inhibition of human LDH.
Assay [5] has as its target Inosine-5'-monophosphate dehydrogenase 1 (Homo sapiens) (UniProt P20839). The assay is described as follows: Inhibition of human IMPDH1 at 100 uM.
For assay [6], the target named is Inosine-5'-monophosphate dehydrogenase 2 (Homo sapiens) (UniProt P12268). In words: Inhibition of human IMPDH2 at 100 uM.
For assay [7], the target named is L-lactate dehydrogenase (Homo sapiens) (UniProt V9HWB9). In words: Inhibition of human LDH at 100 uM.
Assay [8] can be described thus: Inhibition of Listeria monocytogenes NADK1.
The nature of assay [9]: Binding affinity to penicillopepsin.
Assay [10] is described as follows: Inhibition of horse liver alcohol dehydrogenase. Also noted: species or system Equus caballus.
Assay [11] is described as follows: as §1.

Active and inactive are the calls of the source. The calls are words filed in the database; no cut-off is given here.

Sequence of Inosine-5'-monophosphate dehydrogenase 1 (Homo sapiens) (P20839 2-514 limits assumed): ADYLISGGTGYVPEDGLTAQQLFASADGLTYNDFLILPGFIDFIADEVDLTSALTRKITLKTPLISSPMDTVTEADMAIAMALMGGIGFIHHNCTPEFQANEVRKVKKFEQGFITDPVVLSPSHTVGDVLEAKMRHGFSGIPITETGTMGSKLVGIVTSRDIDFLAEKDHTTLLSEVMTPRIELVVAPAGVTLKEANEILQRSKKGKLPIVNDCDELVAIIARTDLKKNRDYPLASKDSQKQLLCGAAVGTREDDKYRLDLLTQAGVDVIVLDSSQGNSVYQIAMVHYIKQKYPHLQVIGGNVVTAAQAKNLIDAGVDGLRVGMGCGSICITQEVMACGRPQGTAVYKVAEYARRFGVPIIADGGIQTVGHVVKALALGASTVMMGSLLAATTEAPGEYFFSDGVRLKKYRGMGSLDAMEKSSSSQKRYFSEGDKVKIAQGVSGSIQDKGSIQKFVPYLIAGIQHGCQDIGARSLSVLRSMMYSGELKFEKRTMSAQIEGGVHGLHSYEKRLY
Sequence of Inosine-5'-monophosphate dehydrogenase 2 (Homo sapiens) (P12268 2-514 limits assumed): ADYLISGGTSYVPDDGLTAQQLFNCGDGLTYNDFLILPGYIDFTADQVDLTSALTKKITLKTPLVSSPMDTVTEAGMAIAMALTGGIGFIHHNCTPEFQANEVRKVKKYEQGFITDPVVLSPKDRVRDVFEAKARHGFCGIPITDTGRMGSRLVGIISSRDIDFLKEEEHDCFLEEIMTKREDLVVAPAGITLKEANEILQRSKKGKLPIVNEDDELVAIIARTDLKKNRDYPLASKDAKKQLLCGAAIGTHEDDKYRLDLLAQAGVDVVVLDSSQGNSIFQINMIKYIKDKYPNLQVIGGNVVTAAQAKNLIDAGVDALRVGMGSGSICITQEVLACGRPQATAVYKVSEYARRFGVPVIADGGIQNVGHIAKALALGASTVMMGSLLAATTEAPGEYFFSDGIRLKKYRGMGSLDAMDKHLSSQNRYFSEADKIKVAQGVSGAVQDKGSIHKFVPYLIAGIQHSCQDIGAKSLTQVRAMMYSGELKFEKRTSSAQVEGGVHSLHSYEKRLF

For the compound `NC(=O)c1csc([C@@H]2O[C@H](CSSC[C@H]3O[C@@H](n4cnc5c(N)ncnc54)[C@H](O)[C@@H]3O)[C@@H](O)[C@H]2O)n1`, the IC50 in assay [1] (read-out: IC50) came out at 80 µM; in assay [2] (read-out: IC50), 110 µM. The inhibition entry in assay [3], in assay [4], in [5], in assay [6] and in assay [7] was “inactive” each time.

As to `Nc1ncnc2c1ncn2[C@@H]1O[C@H](CSSC[C@H]2O[C@@H](n3cnc4c(N)ncnc43)[C@H](O)[C@@H]2O)[C@@H](O)[C@H]1O`, in assay [8], the inhibitory constant (Ki) was found to be 20 µM. Besides, the IC50 amounted to 45 µM in assay [1] (read-out: IC50) and 87 µM in [2] (read-out: IC50). Moreover, the inhibition entry in assay [3], in [4], in assay [5], in assay [6] and in assay [7] was “inactive” each time.

For `COC(=O)[C@@H]1Cc2cccc(c2)CNC(=O)C[C@H](NC(=O)[C@@H](NC(=O)CC(C)C)C(C)C)C(=O)N[C@@H](CC(C)C)P(=O)(O)O1`, the inhibition constant Ki in assay [9] was determined as 0.0001 µM.

Turning to `NC(=O)c1csc([C@@H]2O[C@H](COP(=O)(O)OP(=O)(O)OC[C@H]3O[C@@H](n4cnc5c(N)ncnc54)[C@H](O)[C@@H]3O)[C@@H](O)[C@H]2O)n1` [TIAZOFURIN ADENINE DINUCLEOTIDE], the Ki in assay [10] worked out at 0.001 µM; in [11], 0.1 µM.

Consider `C[C@@]1(O)[C@@H](CSSC[C@H]2O[C@@H](n3cnc4c(N)ncnc43)[C@H](O)[C@]2(C)O)O[C@@H](n2cnc3c(N)ncnc32)[C@@H]1O`, for which the concentration for half-maximal inhibition (IC50) entry in assay [1] and in assay [2] was “Not Active” in each case. The inhibition result in assay [5], in assay [6] and in [7] was “inactive” each time.

For the compound `NC(=O)c1csc([C@@H]2O[C@H](COP(=O)(O)OP(=O)(O)OC[C@H]3O[C@@H](n4cnc5c(N)nc(I)nc54)[C@H](O)[C@@H]3O)[C@@H](O)[C@H]2O)n1`, the affinity in assay [11], expressed as Ki, was 0.02 µM.

In the case of `Nc1ncnc2c1nc(-c1ccccc1)n2[C@@H]1O[C@H](CSSC[C@H]2O[C@@H](n3c(-c4ccccc4)nc4c(N)ncnc43)[C@H](O)[C@@H]2O)[C@@H](O)[C@H]1O`, the IC50 result in assay [1] was “Not Active”; in assay [2] (read-out: IC50), 45 µM. Also, the inhibition entry in assay [5], in assay [6] and in assay [7] was “inactive” in each case.

With `Nc1ncnc2c1ncn2[C@@H]1O[C@H](CSSC[C@H]2O[C@@H](n3c(Br)nc4c(N)ncnc43)[C@H](O)[C@@H]2O)[C@@H](O)[C@H]1O`, the results for the IC50 in assay [1] (read-out: IC50) and in [2] (read-out: IC50) were 14 µM and 6 µM, respectively. The inhibition result in [5], in assay [6] and in assay [7] was “inactive” in each case.

As to `NC(=O)c1csc([C@@H]2O[C@H](CSSC[C@H]3O[C@@H](c4nc(C(N)=O)cs4)[C@H](O)[C@@H]3O)[C@@H](O)[C@H]2O)n1`, the half-maximal inhibitory concentration (IC50) result in [1] and in assay [2] was “Not Active” throughout. Also, the inhibition entry in [3], in assay [4], in assay [5], in [6] and in assay [7] was “inactive” throughout.

On to `NC(=O)c1cccc([C@@H]2O[C@H](COP(=O)(O)OP(=O)(O)OC[C@H]3O[C@@H](n4cnc5c(N)ncnc54)[C@H](O)[C@@H]3O)[C@@H](O)[C@H]2O)c1` [BENZAMIDEADENINEDINUCLEOSIDE], for which the half-inhibitory concentration (IC50) in [1] (read-out: IC50) was determined as 200 µM.

`C#Cc1nc(N)c2ncn([C@@H]3O[C@H](COP(=O)(O)OP(=O)(O)OC[C@H]4O[C@@H](c5nc(C(N)=O)cs5)[C@H](O)[C@@H]4O)[C@@H](O)[C@H]3O)c2n1` registered a Ki in assay [11] of 0.01 µM.

As for `CCc1nc(N)c2ncn([C@@H]3O[C@H](COP(=O)(O)OP(=O)(O)OC[C@H]4O[C@@H](c5nc(C(N)=O)cs5)[C@H](O)[C@@H]4O)[C@@H](O)[C@H]3O)c2n1`, the affinity in assay [11], expressed as Ki, was 0.001 µM.

Take `Nc1ncnc2c1nc(Br)n2[C@@H]1O[C@H](CSSC[C@H]2O[C@@H](n3c(Br)nc4c(N)ncnc43)[C@H](O)[C@@H]2O)[C@@H](O)[C@H]1O`: the results for the IC50 in assay [1] (read-out: IC50) and in assay [2] (read-out: IC50) were 19 µM and 6 µM, respectively. The inhibition entry in assay [5], in [6] and in assay [7] was “inactive” throughout.

Regarding `COC(=O)[C@H](Cc1ccccc1)OP(=O)(O)[C@H](CC(C)C)NC(=O)[C@H](CC(N)=O)NC(=O)[C@@H](NC(=O)CC(C)C)C(C)C`, affinity in [9] was put at a Ki of 0.042 µM.

For the compound `C[C@@]1(O)[C@H](O)[C@@H](CSSC[C@H]2O[C@@H](n3cnc4c(N)ncnc43)[C@](C)(O)[C@@H]2O)O[C@H]1n1cnc2c(N)ncnc21`, the values for the concentration for half-maximal inhibition (IC50) in [1] (read-out: IC50) and in assay [2] (read-out: IC50) were 500 µM and 280 µM, respectively. Further, the inhibition entry in assay [5], in assay [6] and in assay [7] was “inactive” in each case.
